Data on 25 compounds can be found in ChEMBL document CHEMBL1132564, “Antitumor benzothiazoles. 7. Synthesis of 2-(4-acylaminophenyl)benzothiazoles and investigations into the role of acetylation in the antitumor activities of the parent amines” (J Med Chem, 1999).

In assay [1] the test system is MDA-MB-468. Kind of assay: In vitro antitumor activity against MDA-468 carcinoma cell line. The class given is functional, cell-based. The following applies: Homo sapiens. Summed up: (§1)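 MTT assay, 7-day format: 250–300 cells/well, adhered 24 h drug-free, then compound 1 pM–100 μM (n = 8), final DMSO <0.25%; RPMI 1640/10% FCS, 37 °C, 5% CO2. MTT added after exposure, 4 h, formazan dissolved in DMSO–glycine (4:1), absorbance 550 nm.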

Assay [2] has as its system MCF7. Kind of assay: In vitro antitumor activity against MCF-7 carcinoma cell line. The class given is functional, cell-based. As to conditions: Homo sapiens. Summed up:
as §1

In assay [3] the test system is NCI. Kind of assay: In vitro antitumor activity against carcinoma cell lines by 2-day assay. The class given is functional, Homo sapiens. The procedure, abridged:
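NCI panel sulforhodamine B assay: line-specific seeding, 24 h drug-free, then five 10-fold dilutions (top 10^-4 M) for 2 days; growth inhibition from protein-stain optical density change; mean log GI50 across panel.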

Assay [4] concerns Homo sapiens. Nature of the assay: In vitro concentration to reduce colony formation of human tumor xenografts to 30% of the control. The class given is functional. Summed up:
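Clonogenic colony-formation assay using cells from 22 human tumor xenografts, tested at 0.1, 1.0 and 10 μg/mL; colony inhibition expressed as T/C, with T/C < 30% scored active; IC70 concentration reported.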

Assay [5] has as its system NCI. Kind of assay: In vitro antitumor activity against carcinoma cell lines by 6-day assay. The class given is functional, Homo sapiens. The procedure, abridged:
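NCI 60-cell-line panel, sulforhodamine B protein stain. Seeding density set per line's growth; 24 h drug-free incubation, then test agent at five 10-fold dilutions up to 10^-4 M for 6 days of exposure. Growth inhibition derived from change in protein-stain optical density; log GI50 reported.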

With `C/C(S)=N/c1ccc(-c2nc3ccccc3s2)cc1`, the IC50 in assay [1] and in assay [2] was > 100 nM in each case.

With `Nc1ccc(-c2nc3ccccc3o2)cc1`, in assay [3], the “Mean log GI50” value was -4.26 M. Further, the values for the IC50 in assay [1] and in assay [2] were > 1000 nM and > 100 nM, respectively.

Take `Nc1ccc(-c2nc3ccccc3s2)cc1`: in assay [4], the “Mean IC70” value came to 10 µg/mL. Moreover, the “Mean log GI50” value in assay [3] is listed as -4.76 M. For the same compound, the IC50 in assay [1] and in assay [2] was > 10 nM throughout.

With `O=C(Nc1ccc(-c2nc3ccccc3s2)cc1)C(Cl)Cl`, the half-maximal inhibitory concentration (IC50) in assay [1] and in assay [2] was > 100 nM in each case.

As for `Nc1ccc(-c2nc3ccccc3s2)cc1I`, in assay [4], the “Mean IC70” value worked out at 6.1 µg/mL. Besides, the “Mean log GI50” value in assay [3] is -4.75 M; in assay [5] it was -5.12 M. For the same compound, the IC50 in assay [1] and in assay [2] was < 1 nM each time.

On to `CC(=O)N(C(C)=O)c1ccc(-c2nc3ccccc3s2)cc1Cl`, for which the half-maximal inhibitory concentration (IC50) in assay [1] was > 1000 nM; in assay [2], > 10000 nM.

For `CC(=O)Nc1ccc(-c2nc3ccccc3s2)cc1C`, the “Mean log GI50” value in assay [3] was -4.36 M. The IC50 in assay [1] and in assay [2] was > 10000 nM each time.

With `Nc1ccc(-c2nc3ccccc3[nH]2)cc1`, the IC50 in assay [1] is > 1000 nM; in assay [2], > 10000 nM.

For `CC(=O)N(C(C)=O)c1ccc(-c2nc3ccccc3s2)cc1`, the IC50 in assay [1] and in assay [2] was > 100 nM each time.

In the case of `CC(=O)Nc1ccc(-c2nc3ccccc3[nH]2)cc1`, the IC50 in assay [1] and in assay [2] was > 10000 nM throughout.

Consider `CC(=O)Nc1ccc(-c2nc3ccccc3s2)cc1Br`, for which, in assay [3], the “Mean log GI50” value is on record as -4.52 M. The IC50 is > 100 nM in assay [1] and > 10 nM in assay [2].

Consider `CC(=O)Nc1ccc(-c2nc3ccccc3o2)cc1`, for which, in assay [3], the “Mean log GI50” value is listed as -4.27 M. Besides, the IC50 in assay [1] and in assay [2] was > 10000 nM throughout.

For `O=C(CCl)Nc1ccc(-c2nc3ccccc3s2)cc1`, the “Mean IC70” value in assay [4] worked out at 3.5 µg/mL. For the same compound, in assay [3], the “Mean log GI50” value is reported as -5.7 M. The IC50 was > 100 nM in assay [1] and > 10 nM in assay [2].

Take `Cc1cc(-c2nc3ccccc3s2)ccc1N`: the “Mean IC70” value in assay [4] came to 6.9 µg/mL. Moreover, the “Mean log GI50” value is recorded as -4.61 M in assay [3] and -5.05 M in assay [5]. Besides, the IC50 in assay [1] and in assay [2] was < 1 nM in each case.

As to `CC(=O)Nc1ccc(-c2nc3ccccc3s2)cc1Cl`, the “Mean log GI50” value in assay [3] is -4.54 M. In addition, the concentration for half-maximal inhibition (IC50) in assay [1] was > 100 nM; in assay [2], > 10 nM.

Consider `CC(=O)Nc1ccc(-c2nc3ccccc3s2)cc1I`, for which the “Mean log GI50” value in assay [3] is on record as -4.7 M. Moreover, the IC50 in assay [1] and in assay [2] was > 100 nM throughout.

As to `O=C(CCl)Nc1ccc(-c2nc3ccccc3o2)cc1`, the IC50 in assay [1] and in assay [2] was > 1000 nM each time.

On to `CC(=O)Nc1ccc(-c2nc3ccccc3s2)cc1`, for which the “Mean log GI50” value in assay [3] is given as -4.4 M. For the same compound, the IC50 in assay [1] and in assay [2] was > 100 nM in each case.

As for `O=C(Nc1ccc(-c2nc3ccccc3s2)cc1)C(F)(F)F`, the half-maximal inhibitory concentration (IC50) in assay [1] was > 100 nM; in assay [2], > 10 nM.

Consider `O=C(Nc1ccc(-c2nc3ccccc3s2)cc1)c1ccccc1`, for which the IC50 in assay [1] and in assay [2] was > 1000 nM throughout.

For the compound `Nc1ccc(-c2nc3ccccc3s2)cc1Cl`, the entries for the “Mean log GI50” value in assay [3] and in assay [5] were -4.75 M and -5.26 M, respectively. Also, the IC50 in assay [1] and in assay [2] was < 1 nM throughout.

Regarding `c1ccc2sc(-c3ccc4[nH]ncc4c3)nc2c1`, the half-inhibitory concentration (IC50) in assay [1] and in assay [2] was > 10000 nM throughout.

`CC(=O)Nc1ccc(-c2nc3ccccc3s2)cc1[N+](=O)[O-]`: the 50% inhibitory concentration (IC50) in assay [1] and in assay [2] was > 1000 nM in each case.

For the compound `O=C(CCl)Nc1ccc(-c2nc3ccccc3s2)cc1I`, the IC50 in assay [1] and in assay [2] was > 10 nM throughout.

Turning to `CC(=O)N(C(C)=O)c1ccc(-c2nc3ccccc3s2)cc1C`, the half-inhibitory concentration (IC50) in assay [1] and in assay [2] was > 10000 nM each time.
